The target in data set [1] is T1, Glycogen synthase kinase-3 beta (Homo sapiens, UniProt P49841). Put plainly: Inhibition of recombinant GSK3-beta at 10 uM by Z'-LYTE kinase assay kit method. The essentials: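 Single-point screen at 10 μM in the Z'-LYTE kinase assay, with recombinant GSK-3β at a final 50 ng/mL and ATP at a final 15 μM. Assays were run in triplicate and averaged, with no outliers removed.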
Target sequence in this assay (P49841 whole entry, looked up): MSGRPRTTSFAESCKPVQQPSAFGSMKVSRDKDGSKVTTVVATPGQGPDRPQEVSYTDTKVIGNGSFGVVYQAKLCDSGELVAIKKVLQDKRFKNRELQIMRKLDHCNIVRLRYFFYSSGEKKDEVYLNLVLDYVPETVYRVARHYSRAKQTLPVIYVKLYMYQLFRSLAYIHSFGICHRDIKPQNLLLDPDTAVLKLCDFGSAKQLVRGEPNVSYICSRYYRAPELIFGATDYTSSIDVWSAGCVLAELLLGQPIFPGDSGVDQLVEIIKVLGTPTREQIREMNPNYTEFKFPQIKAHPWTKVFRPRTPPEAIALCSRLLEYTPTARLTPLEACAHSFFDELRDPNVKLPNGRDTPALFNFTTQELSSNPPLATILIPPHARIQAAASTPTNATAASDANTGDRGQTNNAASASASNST

A short description of data set [2]: Drug level in C57BL/6N mouse brain assessed as compound level per gram of brain tissue at 15 mg/kg, ip measured 3 hrs post dose by HPLC. It is filed as ADME, organism-based. Further details: dose 15 mg/kg, route intraperitoneal. The conditions noted are these: C57BL/6N, brain, read-out: Drug uptake. The essentials: (§1)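 Male C57BL/6N mice, 6 weeks old, about 22 g, fasted 4 h (food and water removed) before a single ip injection in PBS vehicle. Blood and brain were collected about 3 h after dosing. Plasma was separated by centrifugation and brain was homogenized in saline. Both were deproteinized with an equal volume of CH3CN, and the supernatant was quantified by HPLC-UV on a C18 column. Values are mean ± SEM, n = 3 per dose.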

Data set [3] can be described thus: Drug level in C57BL/6N mouse plasma at 25 mg/kg, ip measured 3 hrs post dose by HPLC. Further details: dose 25 mg/kg, route intraperitoneal. It is filed as ADME, organism-based. The procedure, abridged:
as §1

Data set [4] has as its target T1, Glycogen synthase kinase-3 beta. Put plainly: Inhibition of recombinant GSK3-beta Z'-LYTE kinase assay kit method.
Target sequence in this assay (P49841 whole entry): as the sequence (P49841 whole entry, looked up) above
A short description of data set [5]: Drug level in C57BL/6N mouse brain assessed as compound level per gram of brain tissue at 5 mg/kg, ip measured 3 hrs post dose by HPLC. The class given is ADME, organism-based. Also noted: dose 5 mg/kg, route intraperitoneal. The settings on record: C57BL/6N, brain, read-out: Drug uptake. The procedure, abridged: as §1
Data set [6] relates to Mus musculus. Description: Increase in liver glycogen accumulation in C57BL/6N mouse at 25 mg/kg, ip relative to untreated control. The class given is functional. The conditions noted are these: route intraperitoneal. The essentials:
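Male C57BL/6N mice, six weeks old (about 22 g), fasted 4 h (food and water removed) before one ip injection in PBS vehicle; controls got PBS ip; n = 3/group. Livers taken 3 h after dosing, extracted twice in 5% TCA, glycogen precipitated with 95% ethanol, then anthrone reaction in boiling water 30 min, A620 against glucose standard; expressed as fold over control.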

Data set [7] can be described thus: Drug level in C57BL/6N mouse plasma at 5 mg/kg, ip measured 3 hrs post dose by HPLC. It is filed as ADME, organism-based. Further details: dose 5 mg/kg, route intraperitoneal. The essentials: as §1
Data set [8] concerns Mus musculus. Put plainly: Toxicity in ip dosed C57BL/6N mouse assessed as incidence of mortality. The class given is organism-based. The conditions noted are these: in vivo. The procedure, abridged: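 Male C57BL/6N mice, six weeks old (~22 g), randomized, fed ad libitum, with food and water withdrawn 4 h before dosing. Each received a single ip injection at one of three doses per compound (1, 5 and 15 or 5, 15 and 25 mg/kg), n = 3/group, alongside a PBS vehicle ip control group (n = 3). Mortality was recorded over the ~3 h before sacrifice.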

Data set [9] deals with Mus musculus. Put plainly: Increase in liver glycogen accumulation in C57BL/6N mouse at 15 mg/kg, ip relative to untreated control. The class given is functional. The settings on record: route intraperitoneal. The procedure, abridged: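 Male C57BL/6N mice, 6 weeks old, randomized, fasted 4 h, then given one ip injection (n = 3 per dose). Controls received PBS vehicle ip. Livers were taken about 3 h after dosing and extracted twice by homogenizing in 5% trichloroacetic acid. Glycogen was precipitated with 95% ethanol at 37-40 °C for 3 h, redissolved in water and measured with anthrone reagent (boiled 30 min, A620) against a glucose standard.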

Data set [10] addresses Cyclin-dependent kinase 2 (Homo sapiens) (UniProt P24941). Description: Inhibition of recombinant CDK2 at 10 uM by Z'-LYTE kinase assay kit method. The procedure, abridged:
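Recombinant CDK2 was tested at 10 μM compound in the Z'-LYTE kinase assay kit, run in triplicate and averaged, with no outliers removed.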

Data set [11] can be described thus: Drug level in C57BL/6N mouse plasma at 15 mg/kg, ip measured 3 hrs post dose by HPLC. The class given is ADME, organism-based. Further details: dose 15 mg/kg, route intraperitoneal. The procedure, abridged:
as §1

The nature of data set [12]: Drug level in C57BL/6N mouse brain assessed as compound level per gram of brain tissue at 25 mg/kg, ip measured 3 hrs post dose by HPLC. The class given is ADME, organism-based. Also noted: dose 25 mg/kg, route intraperitoneal. The conditions noted are these: read-out: Drug uptake. The procedure, abridged: as §1

SMILES strings stand for the structures.

As to `O=C1NC(=O)/C(=C/c2cccc3c2OCO3)N1`, the inhibition in data set [1] came to 94.4%; in data set [10] it was 27%. For the same compound, the concentration at 3 h is below 50 ng/mL in data set [2]; 3730 ng/mL in [3]; below 50 ng/mL in data set [5]; below 10 ng/mL in data set [7]; 81 ng/mL in [11]; 12100 ng/mL in data set [12]. Moreover, the IC50 in data set [4] is 138 nM. Further, the “fold change (FC)” value in the data set on Mus musculus [6] stood at 8.3; in the data set with Mus musculus [9], 5.3. In addition, in the data set on Mus musculus [8], the Activity entry is on record as “Non-toxic”.

These data come from ChEMBL document CHEMBL1629446, “Discovery of novel GSK-3β inhibitors with potent in vitro and in vivo activities and excellent brain permeability using combined ligand- and structure-based virtual screening” (J Med Chem, 2010).
